# Tests used:
# Rattus norvegicus = assay: AUC in Sprague-Dawley rat at 10 mg/kg, po; type: ADME, organism-based, Plasma; parameters: dose 10 mg/kg, route oral; conditions: in vivo
# [1] = test system: Human immunodeficiency virus; assay: Antiviral activity against HIV with reverse transcriptase K103N/G190A double mutant assessed as inhibition of viral replication relative to wild type; type: functional
# [2] = test system: Human immunodeficiency virus; assay: Antiviral activity against HIV with reverse transcriptase MDRC4 mutant assessed as inhibition of viral replication; type: functional, organism-based; conditions: Human immunodeficiency virus 1
# [3] = Clearance in rhesus monkey at 1 mg/kg, iv; type: ADME, organism-based, Macaca mulatta; parameters: dose 1 mg/kg, route intravenous; conditions: in vivo
# [4] = test system: Human immunodeficiency virus; assay: Antiviral activity against HIV with reverse transcriptase K103N/Y181C double mutant infected in human MT2 cells assessed as inhibition of viral replication measuring p24 level after 3 days in presence of 10% fetal bovine serum; type: functional; conditions: Human immunodeficiency virus 1, MT2, Serum, 72 h; read-out: CIC95
# Outline: (§1)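 Multiple-cycle replication (Spread) assay in MT2 cells with H9IIIB-background mutant virus. Cells were infected overnight at moi ≈ 0.01 without compound, washed, then cultured 3 days across a range of compound concentrations in medium with 10% FBS. p24 was measured in supernatants. CIC95 is the lowest concentration inhibiting replication by ≥95%, reported as the geometric mean of ≥2 determinations.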
# [5] = test system: Human immunodeficiency virus; assay: Antiviral activity against HIV with reverse transcriptase K101E/Y181C/G190A mutant assessed as inhibition of viral replication; type: functional, organism-based; conditions: Human immunodeficiency virus 1
# [6] = test system: Human immunodeficiency virus; assay: Antiviral activity against HIV with reverse transcriptase K101E/G190A double mutant assessed as inhibition of viral replication; type: functional, organism-based; conditions: Human immunodeficiency virus 1
# [7] = test system: Human immunodeficiency virus; assay: Antiviral activity against HIV with reverse transcriptase V106A/G190A/F227L mutant assessed as inhibition of viral replication; type: functional, organism-based; conditions: Human immunodeficiency virus 1
# [8] = test system: Human immunodeficiency virus; assay: Antiviral activity against HIV with reverse transcriptase CNDO mutant assessed as inhibition of viral replication; type: functional, organism-based; conditions: Human immunodeficiency virus 1
# [9] = Half life in Sprague-Dawley rat at 2 mg/kg, iv; type: ADME, organism-based; parameters: dose 2 mg/kg, route intravenous; conditions: in vivo
# [10] = test system: Human immunodeficiency virus; assay: Antiviral activity against HIV with reverse transcriptase Y188L mutant assessed as inhibition of viral replication relative to wild type; type: functional
# [11] = Half life in Beagle dog at 0.5 mg/kg, iv; type: ADME, organism-based, Canis lupus familiaris; parameters: dose 0.5 mg/kg, route intravenous; conditions: in vivo
# [12] = Volume of distribution in Beagle dog at 0.5 mg/kg, iv; type: ADME, organism-based, Canis lupus familiaris; parameters: dose 0.5 mg/kg, route intravenous; conditions: in vivo
# [13] = Inhibition of RNA-dependent DNA polymerase activity of wild type HIV reverse transcriptase assessed as BrdU incorporation by standard ECL assay; parameters: species or system Human immunodeficiency virus
# Outline: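 Purified recombinant wild-type RT polymerase activity was measured using a 500-nt heteropolymeric RNA template and a biotinylated DNA primer. BrdU incorporation was detected with a ruthenylated anti-BrdU antibody by electrochemiluminescence. Ki is the geometric mean of at least two determinations, each within 25% of the mean.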
# Rhesus monkey = assay: AUC in rhesus monkey at 5 mg/kg, po; type: ADME, organism-based, Macaca mulatta, Plasma; parameters: dose 5 mg/kg, route oral; conditions: in vivo
# [14] = test system: Human immunodeficiency virus; assay: Antiviral activity against HIV with reverse transcriptase K103N mutant assessed as inhibition of viral replication; type: functional, organism-based; conditions: Human immunodeficiency virus 1
# [15] = Clearance in Beagle dog at 0.5 mg/kg, iv; type: ADME, organism-based, Canis lupus familiaris; parameters: dose 0.5 mg/kg, route intravenous; conditions: in vivo
# [16] = test system: Human immunodeficiency virus; assay: Antiviral activity against HIV with reverse transcriptase K103N/Y181C double mutant assessed as inhibition of viral replication; type: functional, organism-based; conditions: Human immunodeficiency virus 1
# [17] = Volume of distribution in rhesus monkey at 1 mg/kg, iv; type: ADME, organism-based, Macaca mulatta; parameters: dose 1 mg/kg, route intravenous; conditions: in vivo
# [18] = test system: Human immunodeficiency virus; assay: Antiviral activity against HIV with reverse transcriptase Y181C mutant assessed as inhibition of viral replication relative to wild type; type: functional
# [19] = test system: Human immunodeficiency virus; assay: Antiviral activity against HIV with reverse transcriptase G190S mutant assessed as inhibition of viral replication; type: functional, organism-based; conditions: Human immunodeficiency virus 1
# [20] = test system: Human immunodeficiency virus; assay: Antiviral activity against HIV with reverse transcriptase K101E/G190A double mutant assessed as inhibition of viral replication relative to wild type; type: functional
# [21] = test system: Human immunodeficiency virus; assay: Antiviral activity against HIV with reverse transcriptase L100I mutant assessed as inhibition of viral replication relative to wild type; type: functional
# [22] = Half life in rhesus monkey at 1 mg/kg, iv; type: ADME, organism-based, Macaca mulatta; parameters: dose 1 mg/kg, route intravenous; conditions: in vivo
# [23] = test system: Human immunodeficiency virus; assay: Antiviral activity against HIV with reverse transcriptase Y181C/G190A double mutant assessed as inhibition of viral replication relative to wild type; type: functional
# Canis familiaris = assay: AUC in Beagle dog at 1 mg/kg, po; type: ADME, organism-based, Canis lupus familiaris, Plasma; parameters: dose 1 mg/kg, route oral; conditions: in vivo
# [24] = Clearance in Sprague-Dawley rat at 2 mg/kg, iv; type: ADME, organism-based; parameters: dose 2 mg/kg, route intravenous; conditions: in vivo
# [25] = test system: Human immunodeficiency virus; assay: Antiviral activity against HIV with reverse transcriptase L100I mutant assessed as inhibition of viral replication; type: functional, organism-based; conditions: Human immunodeficiency virus 1
# [26] = test system: Human immunodeficiency virus; assay: Antiviral activity against HIV with reverse transcriptase K103N/P225H double mutant assessed as inhibition of viral replication relative to wild type; type: functional
# [27] = test system: Human immunodeficiency virus; assay: Antiviral activity against HIV with reverse transcriptase K103N/G190A double mutant assessed as inhibition of viral replication; type: functional, organism-based; conditions: Human immunodeficiency virus 1
# [28] = test system: Human immunodeficiency virus; assay: Antiviral activity against HIV with reverse transcriptase L100I/K103N double mutant assessed as inhibition of viral replication relative to wild type; type: functional
# [29] = test system: Human immunodeficiency virus; assay: Antiviral activity against HIV with reverse transcriptase MDRC4 mutant assessed as inhibition of viral replication relative to wild type; type: functional
# [30] = test system: Human immunodeficiency virus; assay: Antiviral activity against wild type HIV H9-3B infected in human MT2 cells assessed as inhibition of viral replication measuring p24 level after 3 days in presence of 10% fetal bovine serum; type: functional; conditions: Human immunodeficiency virus 1, MT2, Serum; read-out: CIC95
# Outline: (§2)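 Multiple-cycle spread assay in MT2 cells with wild-type H9IIIB virus. Cells were infected overnight at moi ≈ 0.01 without compound, washed, then cultured 3 days across varying compound concentrations in RPMI 1640 with 10% FBS or 50% NHS. p24 was measured in supernatants. CIC95 is the lowest concentration inhibiting replication ≥95%, as the geometric mean of ≥2 determinations.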
# [31] = test system: Human immunodeficiency virus; assay: Antiviral activity against HIV with reverse transcriptase Y181C mutant infected in human MT2 cells assessed as inhibition of viral replication measuring p24 level after 3 days in presence of 10% fetal bovine serum; type: functional; conditions: Human immunodeficiency virus 1, MT2, Serum, 72 h; read-out: CIC95; outline: as §1
# [32] = test system: Human immunodeficiency virus; assay: Antiviral activity against HIV with reverse transcriptase K103N/Y181C/G190A mutant assessed as inhibition of viral replication; type: functional, organism-based; conditions: Human immunodeficiency virus 1
# [33] = test system: Human immunodeficiency virus; assay: Antiviral activity against HIV with reverse transcriptase V106A/G190A/F227L mutant assessed as inhibition of viral replication relative to wild type; type: functional
# [34] = test system: Human immunodeficiency virus; assay: Antiviral activity against HIV with reverse transcriptase CNDO mutant assessed as inhibition of viral replication relative to wild type; type: functional
# [35] = test system: Human immunodeficiency virus; assay: Antiviral activity against HIV with reverse transcriptase G190A mutant assessed as inhibition of viral replication relative to wild type; type: functional
# [36] = test system: Human immunodeficiency virus; assay: Antiviral activity against HIV with reverse transcriptase G190A mutant assessed as inhibition of viral replication; type: functional, organism-based; conditions: Human immunodeficiency virus 1
# [37] = test system: Human immunodeficiency virus; assay: Antiviral activity against HIV with reverse transcriptase K103N/Y181C/G190A mutant assessed as inhibition of viral replication relative to wild type; type: functional
# [38] = test system: Human immunodeficiency virus; assay: Antiviral activity against HIV with reverse transcriptase Y181C mutant assessed as inhibition of viral replication; type: functional, organism-based; conditions: Human immunodeficiency virus 1
# [39] = test system: Human immunodeficiency virus; assay: Antiviral activity against HIV with reverse transcriptase G190S mutant assessed as inhibition of viral replication relative to wild type; type: functional
# [40] = test system: Human immunodeficiency virus; assay: Antiviral activity against HIV with reverse transcriptase Y188L mutant assessed as inhibition of viral replication; type: functional, organism-based; conditions: Human immunodeficiency virus 1
# [41] = Oral bioavailability in rhesus monkey at 5 mg/kg; conditions: in vivo
# [42] = test system: Human immunodeficiency virus; assay: Antiviral activity against HIV with reverse transcriptase L100I/K103N double mutant assessed as inhibition of viral replication; type: functional, organism-based; conditions: Human immunodeficiency virus 1
# [43] = Volume of distribution in Sprague-Dawley rat at 2 mg/kg, iv; type: ADME, organism-based; parameters: dose 2 mg/kg, route intravenous; conditions: in vivo
# [44] = test system: Human immunodeficiency virus; assay: Antiviral activity against HIV with reverse transcriptase K101E/Y181C/G190A mutant assessed as inhibition of viral replication relative to wild type; type: functional
# [45] = test system: Human immunodeficiency virus; assay: Antiviral activity against HIV with reverse transcriptase Y181C/G190A double mutant assessed as inhibition of viral replication; type: functional, organism-based; conditions: Human immunodeficiency virus 1
# [46] = Oral bioavailability in Beagle dog at 1 mg/kg; type: ADME, organism-based, Canis lupus familiaris; conditions: in vivo
# [47] = test system: Human immunodeficiency virus; assay: Antiviral activity against wild type HIV H9-3B infected in human MT2 cells assessed as inhibition of viral replication measuring p24 level after 3 days in presence of 50% normal human serum; type: functional; conditions: Human immunodeficiency virus 1, H9-3B, 72 h, read-out: CIC95; outline: as §2
# [48] = test system: Human immunodeficiency virus; assay: Antiviral activity against HIV with reverse transcriptase K103N mutant assessed as inhibition of viral replication relative to wild type; type: functional
# [49] = test system: Human immunodeficiency virus; assay: Antiviral activity against HIV with reverse transcriptase K103N/P225H double mutant assessed as inhibition of viral replication; type: functional, organism-based; conditions: Human immunodeficiency virus 1
# [50] = test system: Human immunodeficiency virus; assay: Antiviral activity against HIV with reverse transcriptase K103N mutant infected in human MT2 cells assessed as inhibition of viral replication measuring p24 level after 3 days in presence of 10% fetal bovine serum; type: functional; conditions: Human immunodeficiency virus 1, MT2, Serum, 72 h; read-out: CIC95; outline: as §1
# [51] = test system: Human immunodeficiency virus; assay: Antiviral activity against HIV with reverse transcriptase K103N/Y181C double mutant assessed as inhibition of viral replication relative to wild type; type: functional
smiles,measurement,setting,value
N#Cc1cc(Cl)cc(Oc2cc(OCc3n[nH]c4nc(N)ccc34)ccc2Cl)c1,AUC,Rattus norvegicus,23 µM
same,fold change (FC),[1],5.14
same,IC50,[2],9 nM
same,clearance,[3],16 mL/min/kg
same,IC95,[4],101 nM
same,IC50,[5],29.5 nM
same,IC50,[6],6.9 nM
same,IC50,[7],> 1000 nM
same,IC50,[8],1.4 nM
same,half-life,[9],3.5 h
same,fold change (FC),[10],629.07
same,half-life,[11],3.9 h
same,Vd,[12],1.7 L/kg
same,Ki,[13],0.2 nM
same,AUC,Rhesus monkey,0.3 µM
same,IC50,[14],2.6 nM
same,clearance,[15],5.8 mL/min/kg
same,IC50,[16],77.7 nM
same,Vd,[17],1.9 L/kg
same,fold change (FC),[18],3.43
same,IC50,[19],12.3 nM
same,fold change (FC),[20],4.93
same,fold change (FC),[21],0.93
same,half-life,[22],2.1 h
same,fold change (FC),[23],8.29
same,AUC,Canis familiaris,31 µM
same,clearance,[24],9 mL/min/kg
same,IC50,[25],1.3 nM
same,fold change (FC),[26],1.57
same,IC50,[27],7.2 nM
same,fold change (FC),[28],24.86
same,fold change (FC),[29],6.43
same,IC95,[30],5 nM
same,IC95,[31],27 nM
same,IC50,[32],110 nM
same,fold change (FC),[33],>714
same,fold change (FC),[34],1
same,fold change (FC),[35],2.07
same,IC50,[36],2.9 nM
same,fold change (FC),[37],78.93
same,IC50,[38],4.8 nM
same,fold change (FC),[39],8.79
same,IC50,[40],881 nM
same,bioavailability,[41],1%
same,IC50,[42],34.8 nM
same,Vd,[43],2 L/kg
same,fold change (FC),[44],21.07
same,IC50,[45],11.6 nM
same,bioavailability,[46],47%
same,IC95,[47],26 nM
same,fold change (FC),[48],1.86
same,IC50,[49],2.2 nM
same,IC95,[50],11 nM
same,fold change (FC),[51],55.5

# From ChEMBL document CHEMBL1156144, “Biaryl ethers as novel non-nucleoside reverse transcriptase inhibitors with improved potency against key mutant viruses” (J Med Chem, 2009)
